Assay results from different studies.
Compare with care: the assays were run in different laboratories.
ACHE: Acetylcholinesterase (ACHE, Homo sapiens, UniProt P22303)
Sialidase-2: Sialidase-2 (Homo sapiens, UniProt Q9Y3R4)
FABP4: Fatty acid-binding protein, adipocyte (FABP4, Homo sapiens, UniProt P15090)

O=c1cc(CSc2ccc(N=Cc3ccc(Br)cc3)cc2)occ1O  Ki (ACHE; enzyme activity, inhibitor): 907 nM
CC(=O)c1c(C)c2cnc(Nc3ccc(C4CCN(CCS(C)(=O)=O)CC4)cn3)nc2n(C2CCCC2)c1=O  IC50 (Cytochrome P450 2C8 (CYP2C8, Homo sapiens, UniProt P10632); enzyme activity, inhibitor; human, liver microsomes): > 10000 nM
CC(C)(C)CN[C@H]1[C@H]([C@H](O)[C@H](O)CO)OC(C(=O)O)=C[C@@H]1O  IC50 (Sialidase-2; enzyme activity, inhibitor): 120000 nM
CCCCOP(=O)(O)C(C)=O  Ki (1-deoxy-D-xylulose-5-phosphate synthase (dxs, Escherichia coli, UniProt P77488); enzyme activity, inhibitor): 3000 nM
CC(C)c1cc2c(c(O)c1O)[C@@]13CCCC(C)(C)[C@@H]1[C@H](OC3=O)[C@H]2O  Ki (ACHE; enzyme activity, inhibitor): 0.23 nM
Cc1ccccc1C=Nc1ccc(SCc2cc(=O)c(O)co2)cc1  IC50 (ACHE; enzyme activity, inhibitor, Ellman): 5300 nM
Cc1cn([C@H]2[C@H]([C@H](O)[C@H](O)CO)OC(C(=O)O)=C[C@@H]2O)nn1  IC50 (Sialidase-2; enzyme activity, inhibitor): 80000 nM
CC1=C(CO)C(=O)O[C@@H]([C@@H](C)[C@H]2CC[C@H]3[C@@H]4C[C@H]5O[C@]56[C@@H](O)C=CC(=O)[C@]6(C)[C@H]4CC[C@]23C)C1  Kd (Importin subunit beta-1 (KPNB1, Homo sapiens, UniProt Q14974, C158A); binding, MST): 90400 nM
CC(C)c1cc2c(c(O)c1O)[C@@]1(C(=O)O)CCCC(C)(C)[C@@H]1CC2  Ki (ACHE; enzyme activity, inhibitor): 0.58 nM
O=C(O)C(F)(F)C(F)(F)C(F)(F)C(F)(F)C(F)(F)C(F)(F)C(F)(F)C(F)(F)C(F)(F)F  Ki (FABP4; ligand displacement, fluorescence): 1350 nM
Cn1c(=O)n(CCCCN2CCC3(CC2)OCc2ccccc23)c2ccccc21  Ki (Transporter (Slc6a2, Rattus norvegicus, UniProt Q63380); ligand displacement, radioligand; cell membranes): 232 nM
O=C(O)C(F)(F)C(F)(F)C(F)(F)C(F)(F)C(F)(F)C(F)(F)C(F)(F)F  Ki (FABP4; ligand displacement, fluorescence): 1820 nM
Cc1c(-c2cccnc2)c2ccccc2n1CCCCC(=O)O  Kd (FABP4; ligand displacement, fluorescence): 3260 nM
